According to ChEMBL document CHEMBL5712913, “Discovery of novel ATAD2 bromodomain inhibitors that trigger apoptosis and autophagy in breast cells by structure-based virtual screening” (J Enzyme Inhib Med Chem, 2020):
pIC50: −log10 of the molar value. The source made the active and inactive calls. No cut-off for these calls is given here.

Columns and labels:
[1] = target: T1, ATPase family AAA domain-containing protein 2 (Homo sapiens, UniProt Q6PL18); assay: Inhibitory activity against ATAD2 (unknown origin) at bromodomain incubated for 180 min by Tr-FRET assay
T1 sequence (Q6PL18 whole entry): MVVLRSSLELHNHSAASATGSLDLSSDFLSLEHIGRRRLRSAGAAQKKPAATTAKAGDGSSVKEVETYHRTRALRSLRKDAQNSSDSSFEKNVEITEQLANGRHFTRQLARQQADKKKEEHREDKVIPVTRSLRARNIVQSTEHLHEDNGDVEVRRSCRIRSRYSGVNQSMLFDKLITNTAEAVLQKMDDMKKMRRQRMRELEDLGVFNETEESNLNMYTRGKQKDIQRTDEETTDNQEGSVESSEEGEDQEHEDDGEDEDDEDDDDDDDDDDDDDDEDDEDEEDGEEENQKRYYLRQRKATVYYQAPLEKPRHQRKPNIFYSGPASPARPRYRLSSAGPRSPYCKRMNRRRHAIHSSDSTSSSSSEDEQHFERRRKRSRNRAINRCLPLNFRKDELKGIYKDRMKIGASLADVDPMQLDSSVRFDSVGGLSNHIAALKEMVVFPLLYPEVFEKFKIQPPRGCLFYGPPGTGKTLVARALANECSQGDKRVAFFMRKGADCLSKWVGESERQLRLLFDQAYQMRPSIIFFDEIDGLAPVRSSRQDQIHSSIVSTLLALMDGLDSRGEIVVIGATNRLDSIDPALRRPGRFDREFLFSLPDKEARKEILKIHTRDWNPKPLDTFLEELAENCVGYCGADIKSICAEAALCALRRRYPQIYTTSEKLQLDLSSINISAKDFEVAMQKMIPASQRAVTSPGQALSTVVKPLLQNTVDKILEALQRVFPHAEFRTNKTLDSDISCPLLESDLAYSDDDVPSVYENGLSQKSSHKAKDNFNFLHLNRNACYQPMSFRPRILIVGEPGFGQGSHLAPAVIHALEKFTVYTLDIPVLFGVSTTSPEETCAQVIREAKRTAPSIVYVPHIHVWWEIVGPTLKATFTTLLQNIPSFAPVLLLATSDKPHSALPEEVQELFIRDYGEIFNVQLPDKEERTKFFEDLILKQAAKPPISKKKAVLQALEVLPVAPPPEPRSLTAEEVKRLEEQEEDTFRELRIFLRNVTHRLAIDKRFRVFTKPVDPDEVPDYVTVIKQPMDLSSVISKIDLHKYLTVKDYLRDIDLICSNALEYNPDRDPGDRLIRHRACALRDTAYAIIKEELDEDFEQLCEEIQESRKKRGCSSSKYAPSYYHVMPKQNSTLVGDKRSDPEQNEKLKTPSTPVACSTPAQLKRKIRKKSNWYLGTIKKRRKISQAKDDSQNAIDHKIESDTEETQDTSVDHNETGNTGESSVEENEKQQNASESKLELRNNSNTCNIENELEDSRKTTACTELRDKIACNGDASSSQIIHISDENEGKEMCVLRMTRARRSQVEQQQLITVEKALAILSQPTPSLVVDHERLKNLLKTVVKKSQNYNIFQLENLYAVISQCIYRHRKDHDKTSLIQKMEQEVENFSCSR
Summary of the method: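 Recombinant ATAD2 bromodomain and BET ligand read by TR-FRET. Compounds diluted in DMSO, then 20-fold in 5% DMSO in reaction buffer; 2 µl added per 20 µl reaction. Incubated 180 min, then acceptor/donor fluorescence ratio read. Each concentration run in duplicate.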

[2] = test system: MDA-MB-231; assay: Inhibition of ATAD2 in human MDA-MB-231 cells by measuring c-myc protein level at 1.25 to 5 uM for 24 hrs by Western blot analysis; format: functional, cell-based; details: dose 1.25-5 µM
Summary of the method: (§1)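 MDA-MB-231 cells treated with 1.25, 2.5 and 5.0 µM for 24 h. Lysates separated on 10–15% SDS-PAGE and blotted to PVDF. c-Myc and p-cMyc detected with HRP/ECL, with β-actin as loading control.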

[3] = test system: MDA-MB-231; assay: Inhibition of ATAD2 in human MDA-MB-231 cells by measuring reduction in color intensity at 2.5 uM by immuno chemistry analysis; format: functional, cell-based
Summary of the method: (§2)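 MDA-MB-231 cells treated at 2.5 µM. Anti-ATAD2 or anti-p-cMyc primary (1:200 in PBS/1% BSA) applied overnight at 4 °C, then fluorescent secondary antibody 1 h at room temperature. Nuclei counterstained with DAPI, green signal imaged.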

[4] = test system: MDA-MB-231; assay: Inhibition of ATAD2 in human MDA-MB-231 cells assessed as downregulation of c-myc phosphorylation at 2.5 uM by immuno chemistry analysis; format: cell-based; summary of the method: as §2
[5] = test system: MDA-MB-231; assay: Inhibition of ATAD2 in human MDA-MB-231 cells by measuring c-myc phosphorylation at 1.25 to 5 uM for 24 hrs by Western blot analysis; format: functional, cell-based; details: dose 1.25-5 µM; summary of the method: as §1
[6] = test system: MDA-MB-231; assay: Induction of apoptosis in human MDA-MB-231 cells assessed as necrotic cells at 1.25 microM after 24 hrs by Annexin-V/PI staining based flow cytometry (Rvb= 1.22%); format: functional
[7] = test system: MDA-MB-231; assay: Induction of apoptosis in human MDA-MB-231 cells assessed as late apoptotic cells at 1.25 microM after 24 hrs by Annexin-V/PI staining based flow cytometry (Rvb= 2.46%); format: functional
[8] = test system: MDA-MB-231; assay: Induction of apoptosis in human MDA-MB-231 cells assessed as early apoptotic cells at 1.25 microM after 24 hrs by Annexin-V/PI staining based flow cytometry (Rvb= 3.14 %); format: functional
[9] = test system: MDA-MB-231; assay: Induction of apoptosis in human MDA-MB-231 cells assessed as necrotic cells at 2.5 microM after 24 hrs by Annexin-V/PI staining based flow cytometry (Rvb= 1.22%); format: functional
[10] = test system: MDA-MB-231; assay: Induction of apoptosis in human MDA-MB-231 cells assessed as late apoptotic cells at 2.5 microM after 24 hrs by Annexin-V/PI staining based flow cytometry (Rvb= 2.46%); format: functional
[11] = test system: MDA-MB-231; assay: Induction of apoptosis in human MDA-MB-231 cells assessed as viable cells at 2.5 microM after 24 hrs by Annexin-V/PI staining based flow cytometry (Rvb= 93.17 %); format: functional; details: read-out: Activity
[12] = test system: MDA-MB-231; assay: Induction of apoptosis in human MDA-MB-231 cells assessed as early apoptotic cells at 2.5 microM after 24 hrs by Annexin-V/PI staining based flow cytometry (Rvb= 3.14 %); format: functional
[13] = test system: MDA-MB-231; assay: Induction of apoptosis in human MDA-MB-231 cells assessed as necrotic cells at 5 microM after 24 hrs by Annexin-V/PI staining based flow cytometry (Rvb= 1.22%); format: functional
[14] = test system: MDA-MB-231; assay: Induction of apoptosis in human MDA-MB-231 cells assessed as late apoptotic cells at 5 microM after 24 hrs by Annexin-V/PI staining based flow cytometry (Rvb= 2.46%); format: functional
[15] = test system: MDA-MB-231; assay: Induction of apoptosis in human MDA-MB-231 cells assessed as viable cells at 5 microM after 24 hrs by Annexin-V/PI staining based flow cytometry (Rvb= 93.17 %); format: functional; details: read-out: Activity
[16] = test system: MDA-MB-231; assay: Induction of apoptosis in human MDA-MB-231 cells assessed as early apoptotic cells at 5 microM after 24 hrs by Annexin-V/PI staining based flow cytometry (Rvb= 3.14 %); format: functional
[17] = test system: MDA-MB-231; assay: Induction of apoptosis in human MDA-MB-231 cells assessed as increase of Bax expression after 24 hrs by Western blot assay; format: functional, cell-based; details: dose 1.25-5 µM
Summary of the method: (§3)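 MDA-MB-231 cells (DMEM, 10% FBS, 5% CO2) exposed to 1.25, 2.5 or 5 μM for 24 h. Adherent and floating cells lysed in Hepes 50 mM pH 7.4/1% Triton X-100 buffer with phosphatase and protease inhibitors. Equal protein run on 10–15% SDS-PAGE, transferred to PVDF, detected by HRP/ECL. Bands normalised to β-actin, compared with DMSO control by unpaired t-test.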

[18] = test system: MDA-MB-231; assay: Induction of apoptosis in human MDA-MB-231 cells assessed as reduction of Bcl-2 expression after 24 hrs by Western blot assay; format: functional, cell-based; details: dose 1.25-5 µM; summary of the method: as §3
[19] = test system: MDA-MB-231; assay: Induction of apoptosis in human MDA-MB-231 cells assessed as reduction of cleavage of caspase 3 after 24 hrs by Western blot assay; format: functional, cell-based; details: dose 1.25-5 µM; summary of the method: as §3
[20] = test system: MDA-MB-231; assay: Induction of apoptosis in human MDA-MB-231 cells assessed as reduction of cleavage of caspase 8 after 24 hrs by Western blot assay; format: functional, cell-based; details: dose 1.25-5 µM; summary of the method: as §3
[21] = test system: MDA-MB-231; assay: Induction of autophagy in human MDA-MB-231 cells assessed as downregulation of PI3K expression at 1.25 to 5 uM for 24 hrs by Western blot assay; format: functional, cell-based; details: dose 1.25-5 µM
Summary of the method: (§4)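 MDA-MB-231 cells treated with 1.25, 2.5 or 5 µM for 24 h. Lysates made in Hepes pH 7.4/Triton X-100 buffer with protease and phosphatase inhibitors, then run on SDS-PAGE, blotted to PVDF and detected by HRP/ECL. p-PI3K and p-mTOR Ser2448 bands normalised to β-actin.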

[22] = test system: MDA-MB-231; assay: Induction of autophagy in human MDA-MB-231 cells assessed as downregulation of AKT expression at 1.25 to 5 uM for 24 hrs by Western blot assay; format: functional, cell-based; details: dose 1.25-5 µM
[23] = test system: MDA-MB-231; assay: Induction of autophagy in human MDA-MB-231 cells assessed as downregulation of mTOR expression at 1.25 to 5 uM for 24 hrs by Western blot assay; format: functional, cell-based; details: dose 1.25-5 µM; summary of the method: as §4
[24] = test system: MDA-MB-231; assay: Induction of autophagy in human MDA-MB-231 cells assessed as downregulation of mTOR at ser2448 residue expression at 1.25 to 5 uM for 24 hrs by Western blot assay; format: functional, cell-based; details: dose 1.25-5 µM; summary of the method: as §4
[25] = test system: MDA-MB-231; assay: Induction of autophagy in human MDA-MB-231 cells assessed as aggregation of LC3 puncta after 24 hrs by immunofluorescence analysis; format: functional, cell-based
Summary of the method: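 MDA-MB-231 cells transfected with GFP/mRFP-LC3, then exposed to 2.5 µM for 24 h. LC3 puncta and autophagy ratio scored under a fluorescence microscope.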

[26] = test system: MDA-MB-231; assay: Induction of autophagy in human MDA-MB-231 cells assessed as increase of ULK1 expression after 24 hrs by Western blot assay; format: functional, cell-based; details: dose 1.25-5 µM
[27] = test system: MDA-MB-231; assay: Induction of autophagy in human MDA-MB-231 cells assessed as increase of p-ULK1 expression after 24 hrs by Western blot assay; format: functional, cell-based; details: dose 1.25-5 µM
[28] = test system: MDA-MB-231; assay: Induction of autophagy in human MDA-MB-231 cells assessed as increase of beclin 1 expression after 24 hrs by Western blot assay; format: functional, cell-based; details: dose 1.25-5 µM
[29] = test system: MDA-MB-231; assay: Induction of autophagy in human MDA-MB-231 cells assessed as increase of LC3-II expression after 24 hrs by Western blot assay; format: functional, cell-based; details: dose 1.25-5 µM
[30] = test system: MDA-MB-231; assay: Induction of autophagy in human MDA-MB-231 cells assessed as degradation of SQSTM1/p62 after 24 hrs by Western blot assay; format: functional, cell-based; details: dose 1.25-5 µM

## COc1cc(Cl)c(C(=O)N[C@H](CN[C@H]2CC[C@@H](N)CC2)Cc2ccc(C#N)cc2)cc1-c1ccc(CN[C@H](C)c2ccc(C)cc2)o1
[1]
  pIC50: 6.62

## CC1=C(C#N)c2nc(N)c(C#N)c(C)c2/C1=C\c1ccc(-c2cc(C(=O)O)ccc2Cl)o1
[2]
  Activity: Active
[3]
  Activity: Active
[4]
  inhibition: Active
[5]
  Activity: Active
[6]
  Activity: 1.55%
[7]
  Activity: 2.89%
[8]
  Activity: 5.24%
[9]
  Activity: 3.67%
[10]
  Activity: 3.92%
[11]
  viability at 2.5 µM: 84.7%
[12]
  Activity: 7.76%
[13]
  Activity: 5.98%
[14]
  Activity: 10.01%
[15]
  viability at 5 µM: 60.1%
[16]
  Activity: 23.86%
[17]
  Activity: Active
[18]
  Activity: Active
[19]
  Activity: Active
[20]
  Activity: Active
[21]
  Activity: Active
[22]
  Activity: Active
[23]
  Activity: Active
[24]
  Activity: Active
[25]
  Activity: Active
[26]
  Activity: Dose-Dependent Effect
[27]
  Activity: Dose-Dependent Effect
[28]
  Activity: Active
[29]
  Activity: Active
[30]
  Activity: Active
